The target of assay [1] is T1, Substance-K receptor (Homo sapiens, UniProt P21452).
T1 sequence (P21452 whole entry): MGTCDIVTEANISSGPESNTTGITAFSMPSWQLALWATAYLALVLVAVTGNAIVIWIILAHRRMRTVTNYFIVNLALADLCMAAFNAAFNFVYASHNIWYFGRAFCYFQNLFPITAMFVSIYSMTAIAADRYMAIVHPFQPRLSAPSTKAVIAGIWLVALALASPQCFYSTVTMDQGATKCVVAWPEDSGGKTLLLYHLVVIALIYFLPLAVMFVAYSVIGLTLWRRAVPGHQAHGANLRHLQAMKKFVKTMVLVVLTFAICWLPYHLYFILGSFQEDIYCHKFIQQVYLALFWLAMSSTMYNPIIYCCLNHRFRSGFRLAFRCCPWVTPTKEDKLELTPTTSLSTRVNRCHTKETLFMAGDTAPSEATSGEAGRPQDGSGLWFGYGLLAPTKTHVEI
Briefly: Binding affinity towards Tachykinin receptor 2. The method in brief:
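Competition binding at human NK-2 receptor expressed in CHO cells, radioligand [125I]NKA. pKi computed with EBDA then LIGAND; mean of 2–6 experiments, each run in duplicate.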

Assay [2] has as its system Substance-K receptor (Oryctolagus cuniculus). In words: In Vitro evaluation for the functional activity towards Tachykinin receptor 2.
For assay [3], the target named is Substance-P receptor (Cavia porcellus) (UniProt P30547).
Sequence of Substance-P receptor (Cavia porcellus) (P30547 whole entry): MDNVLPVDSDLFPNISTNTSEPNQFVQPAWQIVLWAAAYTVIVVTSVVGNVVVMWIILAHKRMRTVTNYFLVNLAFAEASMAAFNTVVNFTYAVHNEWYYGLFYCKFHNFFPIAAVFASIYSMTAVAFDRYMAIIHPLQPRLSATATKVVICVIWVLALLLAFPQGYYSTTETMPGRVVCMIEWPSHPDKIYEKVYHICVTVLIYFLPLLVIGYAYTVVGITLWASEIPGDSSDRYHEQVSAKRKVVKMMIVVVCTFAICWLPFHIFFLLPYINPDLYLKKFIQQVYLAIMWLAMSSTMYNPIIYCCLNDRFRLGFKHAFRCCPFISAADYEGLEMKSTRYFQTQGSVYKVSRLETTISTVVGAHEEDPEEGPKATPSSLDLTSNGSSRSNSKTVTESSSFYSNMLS
Assay [4] concerns the target T2, Neuromedin-K receptor (Cavia porcellus) (UniProt P30098).
T2 sequence (whole entry): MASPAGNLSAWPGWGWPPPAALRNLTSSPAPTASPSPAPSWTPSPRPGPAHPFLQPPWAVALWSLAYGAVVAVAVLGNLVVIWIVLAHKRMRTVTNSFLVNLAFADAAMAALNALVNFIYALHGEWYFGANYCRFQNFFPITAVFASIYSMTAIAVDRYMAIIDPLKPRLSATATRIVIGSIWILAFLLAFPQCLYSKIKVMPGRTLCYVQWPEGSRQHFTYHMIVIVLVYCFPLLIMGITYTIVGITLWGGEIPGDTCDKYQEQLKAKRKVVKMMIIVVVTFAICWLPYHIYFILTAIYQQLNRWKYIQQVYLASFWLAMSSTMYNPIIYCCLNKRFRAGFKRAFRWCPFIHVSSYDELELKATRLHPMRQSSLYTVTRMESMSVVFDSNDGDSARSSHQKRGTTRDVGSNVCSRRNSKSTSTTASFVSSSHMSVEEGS

Assay [5] addresses T3, Substance-K receptor (Cavia porcellus) (UniProt Q64077).
T3 sequence (whole entry): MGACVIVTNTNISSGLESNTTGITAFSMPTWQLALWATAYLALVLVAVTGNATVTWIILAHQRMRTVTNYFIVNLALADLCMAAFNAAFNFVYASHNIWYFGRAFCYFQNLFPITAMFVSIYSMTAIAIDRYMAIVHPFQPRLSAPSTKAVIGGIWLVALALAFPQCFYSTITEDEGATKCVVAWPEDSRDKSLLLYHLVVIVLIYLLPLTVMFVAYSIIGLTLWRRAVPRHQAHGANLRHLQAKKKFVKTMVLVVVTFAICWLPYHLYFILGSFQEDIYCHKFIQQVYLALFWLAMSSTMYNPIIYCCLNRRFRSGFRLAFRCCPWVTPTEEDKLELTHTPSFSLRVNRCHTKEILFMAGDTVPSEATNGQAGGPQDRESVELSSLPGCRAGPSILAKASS

As usually defined, the Ki is a dissociation constant, usually derived from enzyme kinetics or from competition with a known ligand. High values mean a looser hold on the target, low ones a stronger hold on the target. As usually defined, the pKb is the Kb on a negative log10 scale, so that one unit is a factor of ten. Higher therefore signals a small Kb. The term pKB denotes the negative decadic logarithm of the KB, by convention in mol/L. A high value points to a low KB.

Bridge positions count the residues as written; N and C are the ends. Square brackets hold non-standard residues; d marks the D form. Peptide text beside a SMILES is read from it. * marks the point of attachment. NH(β-GlcNAc) = CC(=O)N[C@@H]1[C@@H](O)[C@H](O)[C@@H](CO)O[C@H]1N*; Dap = NC[C@H](N)C(=O)O

With `COc1ccc(CC2CNC(=O)CCC(=O)N[C@@H](Cc3c[nH]c4ccccc34)C(=O)N[C@@H](Cc3ccccc3)C(=O)N2)cc1` (some centres not stated), the Ki in assay [1] is 10 nM. In addition, the pKb in assay [2] came out at 7.1.
In turn, `O=C1CCC(=O)N[C@@H](Cc2c[nH]c3ccccc23)C(=O)N[C@@H](Cc2ccccc2)C(=O)N[C@H](Cc2ccc(C(F)(F)F)cc2)CN1` had a Ki in assay [1] of 20 nM. The compound also gave a pKb in assay [2] of 7.1.
Compound `O=C1CCC(=O)N[C@H](Cc2ccccc2)CNC(=O)[C@H](Cc2ccccc2)NC(=O)C(Cc2c[nH]c3ccccc23)N1` (single isomer, unassigned) had an inhibition constant Ki in assay [1] of 1260 nM. Further, in assay [2], the pKb is 5.4.
On to `CC(=O)N[C@@H]1[C@@H](O)[C@H](O)[C@@H](CO)O[C@H]1NC(=O)C[C@@H]1NC(=O)[C@H](CC(C)C)NC(=O)[C@@H]2CNC(=O)C[C@H](NC1=O)C(=O)N[C@@H](Cc1c[nH]c3ccccc13)C(=O)N[C@@H](Cc1ccccc1)C(=O)N2` (cyclo(D(NH(β-GlcNAc))DWF[Dap]L); lactam 2-5), for which the Ki in assay [1] is 2.51 nM.
In the case of `O=C1CCC(=O)N[C@@H](Cc2c[nH]c3ccccc23)C(=O)N[C@@H](Cc2ccccc2)C(=O)N[C@H](Cc2ccc(F)c(F)c2)CN1`, in assay [1], the Ki was 1.58 nM. The same compound returned a pKb in assay [2] of 7.8.
Compound `O=C1CCC(=O)N[C@@H](Cc2c[nH]c3ccccc23)C(=O)N[C@@H](Cc2ccccc2)C(=O)NC(Cc2ccccc2)CN1` (some centres not stated) gave a Ki in assay [1] of 1260 nM.
Turning to `O=C1CCC(=O)N[C@@H](Cc2c[nH]c3ccccc23)C(=O)N[C@@H](Cc2ccccc2)C(=O)N[C@H](CCc2ccccc2)CN1`, in assay [1], affinity was put at a Ki of 10 nM. The same compound gave a negative logarithm of the Kb (pKb) in assay [2] of 6.5.
In assay [1], `O=C1CCC(=O)N[C@@H](Cc2c[nH]c3ccccc23)C(=O)N[C@@H](Cc2ccccc2)C(=O)N[C@H](CC2CCCCC2)CN1` had an inhibition constant (Ki) of 316 nM. Moreover, the pKb in assay [2] was found to be 6.5.
Take `O=C1CCC(=O)N[C@@H](Cc2c[nH]c3ccccc23)C(=O)N[C@@H](Cc2ccccc2)C(=O)NC[C@H](Cc2ccccc2)N1`: in assay [1], the affinity, expressed as Ki, was 1260 nM. The compound also registered a pKb in assay [2] of 5.5.
For `O=C1CCC(=O)NC(Cc2c[nH]c3ccccc23)C(=O)N[C@@H](Cc2ccccc2)C(=O)N[C@H](Cc2ccccc2)CN1` (single isomer, unassigned), in assay [1], the affinity corresponds to a Ki of 2 nM. The pKB worked out at 5.7 in assay [3], 6.1 in assay [4] and 7.8 in assay [5].
Compound `O=C1CCC(=O)N[C@@H](Cc2c[nH]c3ccccc23)C(=O)N[C@@H](Cc2ccccc2)C(=O)N[C@H](Cc2ccc3ccccc3c2)CN1` showed an inhibition constant (Ki) in assay [1] of 7.94 nM. In assay [2], this compound showed a negative-log Kb (pKb) of 7.
`O=C1CCC(=O)N[C@@H](Cc2c[nH]c3ccccc23)C(=O)N[C@@H](Cc2ccccc2)C(=O)N[C@H](Cc2ccc(Cl)c(Cl)c2)CN1` gave a Ki in assay [1] of 0.1 nM. In addition, the negative-log Kb (pKb) in assay [2] was determined as 8.1.
In turn, `CSCC[C@@H]1NC(=O)[C@H](CC(C)C)NC(=O)[C@@H]2CNC(=O)C[C@H](NC1=O)C(=O)N[C@@H](Cc1c[nH]c3ccccc13)C(=O)N[C@@H](Cc1ccccc1)C(=O)N2` (cyclo(DWF[Dap]LM); lactam 1-4) had a Ki in assay [1] of 0.631 nM. In assay [2], the negative logarithm of the Kb (pKb) was 8.1.
Turning to `O=C1CC(Cc2ccccc2)C(=O)NCCNC(=O)[C@H](Cc2ccccc2)NC(=O)[C@H](Cc2c[nH]c3ccccc23)N1` (mixture of isomers), in assay [1], the affinity, expressed as Ki, was 794 nM. Besides, the pKb in assay [2] came to 6.1.
As for `O=C1CCC(=O)N[C@@H](Cc2c[nH]c3ccccc23)C(=O)N[C@@H](Cc2ccccc2)C(=O)NCCN1`, the Ki in assay [1] is 1260 nM. The same compound displayed a pKb in assay [2] of 6.3.
As for `O=C1CC(Cc2ccccc2)C(=O)N[C@@H](Cc2c[nH]c3ccccc23)C(=O)N[C@@H](Cc2ccccc2)C(=O)NCCN1` (mixture of isomers), the Ki in assay [1] is 631 nM. In assay [2], this compound gave a negative logarithm of the Kb (pKb) of 5.7.

The record behind these values is ChEMBL document CHEMBL1133478, “Discovery of potent cyclic pseudopeptide human tachykinin NK-2 receptor antagonists” (J Med Chem, 2000).
